From ChEMBL document CHEMBL3600351, “Exploiting translational stalling peptides in an effort to extend azithromycin interaction within the prokaryotic ribosome nascent peptide exit tunnel” (Bioorg Med Chem, 2015)
≈ marks a conversion by molar mass, not a printed value. Calls of active or inactive are those of the source. No cut-off for these calls is given here.

Experiments:
[1] = Inhibition of ribosome nascent peptide exit tunnel in Escherichia coli S30 extract assessed as inhibition of prokaryotic translation in presence of amino acids incubated for 20 mins by luciferase reporter gene assay
Method in brief: (§1)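 E. coli S30 cell-free extract with all amino acids, preincubated with compound for 20 min at room temperature. Luciferase control template added, translation run 60 min at 37 °C, then stopped by 5 min on ice. Luminescence was read after luciferin addition. IC50 from nonlinear fit, triplicate, normalized to vehicle control.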

Staphylococcus aureus [2] = experiment: Ratio of MIC50 for Staphylococcus aureus ATCC 29213 in absence of 50% bovine serum to MIC50 for Staphylococcus aureus ATCC29213 in presence of 50% bovine serum; format: functional
Method in brief: (§2)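 S. aureus ATCC 29213 overnight culture (37 °C) diluted 1:1000 in 50% bovine serum/broth and run by liquid microdilution. Growth was taken from OD600 change over 18 h at 37 °C to give MIC50, in triplicate against a vehicle control. The enhancement ratio is MIC50 without serum divided by MIC50 with serum.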

Escherichia coli = experiment: Antibacterial activity against Escherichia coli ATCC 27856 assessed as inhibition of bacterial growth after 18 hrs by liquid microdilution method; format: functional
Method in brief: (§3)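 Liquid microdilution. Overnight 37 °C cultures, E. coli ATCC 27856 in LB and S. aureus ATCC 29213 in TSB, diluted 1:1000 in the same medium and exposed to compound. Growth was taken from OD600 before and after 18 h at 37 °C. MIC50 is the read-out. Triplicate, normalized to an internal vehicle control.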

[3] = Binding affinity to ribosome nascent peptide exit tunnel in rabbit reticulocyte extract assessed as inhibition of eukaryotic translation in presence of amino acids incubated for 20 mins by luciferase reporter gene assay; design: species or system Oryctolagus cuniculus
Method in brief: as §1, with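 “Nuclease-treated rabbit reticulocyte lysate” for “E. coli S30 cell-free extract”, “90” for “60”, “30” for “37”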

Staphylococcus aureus [4] = experiment: Antibacterial activity against Staphylococcus aureus ATCC 29213 assessed as inhibition of bacterial growth after 18 hrs in presence of 50% bovine serum by liquid microdilution method; format: functional; settings: ATCC 29213, 18 h; method in brief: as §2
Staphylococcus aureus [5] = experiment: Antibacterial activity against Erm+ methicillin-resistant Staphylococcus aureus ATCC 33591 assessed as inhibition of bacterial growth after 18 hrs by liquid microdilution method; format: functional
Method in brief: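 MRSA grown overnight at 37 °C in Nutrient broth, diluted 1:1000 in the same medium, then plated with the compounds. Growth was judged by comparing OD600 before and after 18 h at 37 °C. MIC50 was taken by liquid microdilution. Vancomycin was the positive control. Each compound was run in triplicate and standardized against an internal vehicle control.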

Staphylococcus aureus [6] = experiment: Antibacterial activity against Staphylococcus aureus ATCC 29213 assessed as inhibition of bacterial growth after 18 hrs by liquid microdilution method; format: functional; settings: ATCC 29213, 18 h; method in brief: as §3

| SMILES | IC50 [1] | Ratio (Staphylococcus aureus [2]) | MIC50 (Escherichia coli) | IC50 [3] | MIC50 (Staphylococcus aureus [4]) | MIC50 (Staphylococcus aureus [5]) | MIC50 (Staphylococcus aureus [6]) | MIC50 (Escherichia coli; ATCC 27856, 18 h) | MIC50 (Staphylococcus aureus [5]; ATCC 33591, 18 h) |
| --- | --- | --- | --- | --- | --- | --- | --- | --- | --- |
| CC[C@H]1OC(=O)[C@H](C)[C@@H](O[C@H]2C[C@@](C)(OC)[C@@H](O)[C@H](C)O2)[C@H](C)[C@@H](O[C@@H]2O[C@H](C)C[C@H](N(C)C)[C@H]2O)[C@](C)(O)C[C@@H](C)CN(Cc2ccc(-c3cn(CCn4ccc5cc(OC)ccc54)nn3)cc2)[C@H](C)[C@@H](O)[C@]1(C)O | 504 nM | 2 | inactive | > 250000 nM | 0.78 µg/mL | inactive | 1.56 µg/mL (≈ 1.46 µM) | – | – |
| CC[C@H]1OC(=O)[C@H](C)[C@@H](O[C@H]2C[C@@](C)(OC)[C@@H](O)[C@H](C)O2)[C@H](C)[C@@H](O[C@@H]2O[C@H](C)C[C@H](N(C)C)[C@H]2O)[C@](C)(O)C[C@@H](C)CN(CCCCc2cn(CCc3c[nH]c4ccc(F)cc34)nn2)[C@H](C)[C@@H](O)[C@]1(C)O | 2600 nM | 5 | – | > 250000 nM | 0.16 µg/mL | inactive | 0.78 µg/mL (≈ 0.765 µM) | 32 µg/mL (≈ 31.4 µM) | – |
| CC[C@H]1OC(=O)[C@H](C)[C@@H](O[C@H]2C[C@@](C)(OC)[C@@H](O)[C@H](C)O2)[C@H](C)[C@@H](O[C@@H]2O[C@H](C)C[C@H](N(C)C)[C@H]2O)[C@](C)(O)C[C@@H](C)CN(CCCCc2cn(CCn3ccc4cc([N+](=O)[O-])ccc43)nn2)[C@H](C)[C@@H](O)[C@]1(C)O | 811 nM | 2.5 | – | > 250000 nM | 0.63 µg/mL | inactive | 1.56 µg/mL (≈ 1.49 µM) | 16 µg/mL (≈ 15.3 µM) | – |
| CC[C@H]1OC(=O)[C@H](C)[C@@H](O[C@H]2C[C@@](C)(OC)[C@@H](O)[C@H](C)O2)[C@H](C)[C@@H](O[C@@H]2O[C@H](C)C[C@H](N(C)C)[C@H]2O)[C@](C)(O)C[C@@H](C)CN(Cc2ccc(-c3cn(CCc4c[nH]c5ccccc45)nn3)cc2)[C@H](C)[C@@H](O)[C@]1(C)O | 120 nM | 2 | inactive | > 250000 nM | 1.56 µg/mL | inactive | 3.13 µg/mL (≈ 3.02 µM) | – | – |
| CC[C@H]1OC(=O)[C@H](C)[C@@H](O[C@H]2C[C@@](C)(OC)[C@@H](O)[C@H](C)O2)[C@H](C)[C@@H](O[C@@H]2O[C@H](C)C[C@H](N(C)C)[C@H]2O)[C@](C)(O)C[C@@H](C)CN(CCCCc2cn(CCn3ccc4cc(Cl)ccc43)nn2)[C@H](C)[C@@H](O)[C@]1(C)O | 490 nM | 5 | – | > 250000 nM | 0.16 µg/mL | inactive | 0.78 µg/mL (≈ 0.753 µM) | 64 µg/mL (≈ 61.8 µM) | – |
| CC[C@H]1OC(=O)[C@H](C)[C@@H](O[C@H]2C[C@@](C)(OC)[C@@H](O)[C@H](C)O2)[C@H](C)[C@@H](O[C@@H]2O[C@H](C)C[C@H](N(C)C)[C@H]2O)[C@](C)(O)C[C@@H](C)CN(CCCCc2cn(CCn3ccc4cc(OC)ccc43)nn2)[C@H](C)[C@@H](O)[C@]1(C)O | 238 nM | 10 | – | > 250000 nM | 0.16 µg/mL | inactive | 1.56 µg/mL (≈ 1.51 µM) | 16 µg/mL (≈ 15.5 µM) | – |
| CC[C@H]1OC(=O)[C@H](C)[C@@H](O[C@H]2C[C@@](C)(OC)[C@@H](O)[C@H](C)O2)[C@H](C)[C@@H](O[C@@H]2O[C@H](C)C[C@H](N(C)C)[C@H]2O)[C@](C)(O)C[C@@H](C)CN(CCCCc2cn(CCn3ccc4cc(F)ccc43)nn2)[C@H](C)[C@@H](O)[C@]1(C)O | 646 nM | 5 | – | > 250000 nM | 0.31 µg/mL | inactive | 1.56 µg/mL (≈ 1.53 µM) | 16 µg/mL (≈ 15.7 µM) | – |
| CC[C@H]1OC(=O)[C@H](C)[C@@H](O[C@H]2C[C@@](C)(OC)[C@@H](O)[C@H](C)O2)[C@H](C)[C@@H](O[C@@H]2O[C@H](C)C[C@H](N(C)C)[C@H]2O)[C@](C)(O)C[C@@H](C)CN(CCCCc2cn(CC)nn2)[C@H](C)[C@@H](O)[C@]1(C)O | 1220 nM | 10 | – | > 250000 nM | 0.31 µg/mL | inactive | 3.13 µg/mL (≈ 3.53 µM) | 32 µg/mL (≈ 36.1 µM) | – |
| CC[C@H]1OC(=O)[C@H](C)[C@@H](O[C@H]2C[C@@](C)(OC)[C@@H](O)[C@H](C)O2)[C@H](C)[C@@H](O[C@@H]2O[C@H](C)C[C@H](N(C)C)[C@H]2O)[C@](C)(O)C[C@@H](C)CN(CCCCc2cn(CCN3CCc4ccccc43)nn2)[C@H](C)[C@@H](O)[C@]1(C)O | 147 nM | 10 | – | > 250000 nM | 0.16 µg/mL | inactive | 1.56 µg/mL (≈ 1.55 µM) | 4 µg/mL (≈ 3.99 µM) | – |
| CC[C@H]1OC(=O)[C@H](C)[C@@H](O[C@H]2C[C@@](C)(OC)[C@@H](O)[C@H](C)O2)[C@H](C)[C@@H](O[C@@H]2O[C@H](C)C[C@H](N(C)C)[C@H]2O)[C@](C)(O)C[C@@H](C)CN(CCCCc2cn(CCc3c[nH]c4ccccc34)nn2)[C@H](C)[C@@H](O)[C@]1(C)O | 540 nM | 10 | – | > 250000 nM | 0.078 µg/mL | inactive | 0.78 µg/mL (≈ 0.779 µM) | 16 µg/mL (≈ 16 µM) | – |
| O=C(N[C@H](CO)[C@H](O)c1ccc([N+](=O)[O-])cc1)C(Cl)Cl [CHLORAMPHENICOL] | – | – | – | – | – | – | – | 4 µg/mL (≈ 12.4 µM) | – |
| CN[C@H](CC(C)C)C(=O)N[C@H]1C(=O)N[C@@H](CC(N)=O)C(=O)N[C@H]2C(=O)N[C@H]3C(=O)N[C@H](C(=O)N[C@H](C(=O)O)c4cc(O)cc(O)c4-c4cc3ccc4O)[C@H](O)c3ccc(c(Cl)c3)Oc3cc2cc(c3O[C@@H]2O[C@H](CO)[C@@H](O)[C@H](O)[C@H]2O[C@H]2C[C@](C)(N)[C@H](O)[C@H](C)O2)Oc2ccc(cc2Cl)[C@H]1O [VANCOMYCIN] | – | 1 | – | – | 1.56 µg/mL | – | 1.56 µg/mL (≈ 1.08 µM) | – | 4 µg/mL (≈ 2.76 µM) |
| CC[C@H]1OC(=O)[C@H](C)[C@@H](O[C@H]2C[C@@](C)(OC)[C@@H](O)[C@H](C)O2)[C@H](C)[C@@H](O[C@@H]2O[C@H](C)C[C@H](N(C)C)[C@H]2O)[C@](C)(O)C[C@@H](C)CN(Cc2ccc(-c3cn(CCc4cn(C)c5ccccc45)nn3)cc2)[C@H](C)[C@@H](O)[C@]1(C)O | 641 nM | 4 | – | > 250000 nM | 1.56 µg/mL | inactive | 6.25 µg/mL (≈ 5.96 µM) | 128 µg/mL (≈ 122 µM) | – |
| CC[C@H]1OC(=O)[C@H](C)[C@@H](O[C@H]2C[C@@](C)(OC)[C@@H](O)[C@H](C)O2)[C@H](C)[C@@H](O[C@@H]2O[C@H](C)C[C@H](N(C)C)[C@H]2O)[C@](C)(O)C[C@@H](C)CN(C)[C@H](C)[C@@H](O)[C@]1(C)O [AZITHROMYCIN] | 292 nM | 6 | – | > 250000 nM | 0.13 µg/mL | inactive | 0.78 µg/mL (≈ 1.04 µM) | 4 µg/mL (≈ 5.34 µM) | – |
| CC[C@H]1OC(=O)[C@H](C)[C@@H](O[C@H]2C[C@@](C)(OC)[C@@H](O)[C@H](C)O2)[C@H](C)[C@@H](O[C@@H]2O[C@H](C)C[C@H](N(C)C)[C@H]2O)[C@](C)(O)C[C@@H](C)CN(Cc2ccc(-c3cn(CCn4ccc5ccccc54)nn3)cc2)[C@H](C)[C@@H](O)[C@]1(C)O | 197 nM | 2.5 | – | > 250000 nM | 0.63 µg/mL | inactive | 1.56 µg/mL (≈ 1.51 µM) | 64 µg/mL (≈ 61.8 µM) | – |
| CC[C@H]1OC(=O)[C@H](C)[C@@H](O[C@H]2C[C@@](C)(OC)[C@@H](O)[C@H](C)O2)[C@H](C)[C@@H](O[C@@H]2O[C@H](C)C[C@H](N(C)C)[C@H]2O)[C@](C)(O)C[C@@H](C)CN(Cc2ccc(-c3cn(CCn4ccc5cc(F)ccc54)nn3)cc2)[C@H](C)[C@@H](O)[C@]1(C)O | 463 nM | 2 | – | > 250000 nM | 0.78 µg/mL | inactive | 1.56 µg/mL (≈ 1.48 µM) | 64 µg/mL (≈ 60.8 µM) | – |
| CC[C@H]1OC(=O)[C@H](C)[C@@H](O[C@H]2C[C@@](C)(OC)[C@@H](O)[C@H](C)O2)[C@H](C)[C@@H](O[C@@H]2O[C@H](C)C[C@H](N(C)C)[C@H]2O)[C@](C)(O)C[C@@H](C)CN(Cc2ccc(-c3cn(CCn4ccc5cc(Cl)ccc54)nn3)cc2)[C@H](C)[C@@H](O)[C@]1(C)O | 1250 nM | 2 | inactive | > 250000 nM | 1.56 µg/mL | inactive | 3.13 µg/mL (≈ 2.93 µM) | – | – |
